Source: ChEMBL document CHEMBL1137497, “4-arylcyclohexylalanine analogs as potent, selective, and orally active inhibitors of dipeptidyl peptidase IV” (Bioorg Med Chem Lett, 2007)

Tests used:
Mus musculus [1] = assay: Reduction in glucose excursion in mouse at 0.03 mg/kg, po administered 60 mins prior to dextrose challenge by oral glucose tolerance test; format: functional; set-up: scale not given: the % may be the effect or the level left
How it was run: (§1)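 Single oral dose given 60 min before an oral dextrose challenge. Blood glucose was monitored, and glucose excursion was expressed as percent reduction relative to vehicle-dosed controls.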

[2] = Oral bioavailability in rhesus monkey at 2 mg/kg; format: ADME, organism-based, Macaca mulatta; conditions: in vivo
How it was run: (§2)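 Pharmacokinetic parameters derived by noncompartmental analysis.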

[3] = Cmax in rhesus monkey at 1 mg/kg, iv or 2 mg/kg, po; format: ADME, organism-based, Macaca mulatta; conditions: in vivo; how it was run: as §2
Canis familiaris = assay: AUC in dog at 0.5 mg/kg, po; format: ADME, organism-based, Canis lupus familiaris, Plasma; set-up: dose 0.5 mg/kg, route oral; conditions: in vivo; how it was run: as §2
[4] = Half life in rhesus monkey at 1 mg/kg, iv or 2 mg/kg, po; format: ADME, organism-based, Macaca mulatta; conditions: in vivo; how it was run: as §2
[5] = Oral bioavailability in rat at 2 mg/kg; format: ADME, organism-based; conditions: in vivo; how it was run: as §2
[6] = target: Voltage-gated inwardly rectifying potassium channel KCNH2 (Homo sapiens, UniProt Q12809); assay: Inhibition of human ERG
Voltage-gated inwardly rectifying potassium channel KCNH2, sequence (Q12809 whole entry): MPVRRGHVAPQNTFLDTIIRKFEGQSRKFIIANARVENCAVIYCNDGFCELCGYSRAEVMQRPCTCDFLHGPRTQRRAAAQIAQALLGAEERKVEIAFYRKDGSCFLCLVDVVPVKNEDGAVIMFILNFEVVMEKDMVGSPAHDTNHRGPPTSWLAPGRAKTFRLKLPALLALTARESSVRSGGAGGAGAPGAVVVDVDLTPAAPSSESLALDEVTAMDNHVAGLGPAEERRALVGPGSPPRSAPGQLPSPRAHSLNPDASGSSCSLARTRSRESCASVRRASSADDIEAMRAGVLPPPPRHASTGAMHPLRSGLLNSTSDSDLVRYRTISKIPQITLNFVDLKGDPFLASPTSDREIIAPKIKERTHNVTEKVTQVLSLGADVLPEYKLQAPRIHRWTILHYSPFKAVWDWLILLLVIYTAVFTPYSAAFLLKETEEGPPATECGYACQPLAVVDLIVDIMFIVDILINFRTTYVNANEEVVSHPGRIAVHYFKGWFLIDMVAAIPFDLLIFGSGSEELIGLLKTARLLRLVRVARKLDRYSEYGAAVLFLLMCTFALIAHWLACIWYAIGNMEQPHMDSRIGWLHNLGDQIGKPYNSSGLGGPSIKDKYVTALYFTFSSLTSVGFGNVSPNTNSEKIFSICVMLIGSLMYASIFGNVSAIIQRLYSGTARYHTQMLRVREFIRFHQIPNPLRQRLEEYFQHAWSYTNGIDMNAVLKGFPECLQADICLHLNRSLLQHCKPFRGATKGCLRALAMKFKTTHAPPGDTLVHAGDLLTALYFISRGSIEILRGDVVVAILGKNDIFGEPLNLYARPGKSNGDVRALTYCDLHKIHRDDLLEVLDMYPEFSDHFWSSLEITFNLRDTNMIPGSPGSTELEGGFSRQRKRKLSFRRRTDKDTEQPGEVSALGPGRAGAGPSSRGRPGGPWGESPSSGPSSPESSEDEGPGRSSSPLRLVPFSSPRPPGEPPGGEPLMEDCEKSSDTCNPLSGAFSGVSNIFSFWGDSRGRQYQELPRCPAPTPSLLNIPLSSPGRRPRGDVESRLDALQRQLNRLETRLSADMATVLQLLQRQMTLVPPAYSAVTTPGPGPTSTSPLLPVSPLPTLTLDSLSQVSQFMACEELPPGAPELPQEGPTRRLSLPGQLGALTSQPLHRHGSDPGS

[7] = AUC in rat at 2 mg/kg, po; format: ADME, organism-based; set-up: dose 2 mg/kg, route oral; conditions: plasma; how it was run: as §2
[8] = Oral bioavailability in dog at 0.5 mg/kg; format: ADME, organism-based, Canis lupus familiaris; conditions: in vivo; how it was run: as §2
[9] = Plasma clearance in rhesus monkey at 1 mg/kg, iv or 2 mg/kg, po; format: ADME, organism-based, Macaca mulatta; how it was run: as §2
[10] = Plasma clearance in rat at 1 mg/kg, iv or 2 mg/kg, po; format: ADME, organism-based; how it was run: as §2
[11] = Cmax in rat at 1 mg/kg, iv or 2 mg/kg, po; format: ADME, organism-based; conditions: in vivo; how it was run: as §2
[12] = Cmax in dog at 0.5 mg/kg, po; format: ADME, organism-based, Canis lupus familiaris; set-up: dose 0.5 mg/kg, route oral; conditions: in vivo; how it was run: as §2
[13] = Half life in rat at 1 mg/kg, iv or 2 mg/kg, po; format: ADME, organism-based; conditions: in vivo; how it was run: as §2
[14] = Half life in dog at 0.5 mg/kg, po; format: ADME, organism-based, Canis lupus familiaris; set-up: dose 0.5 mg/kg, route oral; conditions: in vivo; how it was run: as §2
[15] = AUC in rhesus monkey at 2 mg/kg, po; format: ADME, organism-based, Macaca mulatta; set-up: dose 2 mg/kg, route oral; conditions: plasma; how it was run: as §2
Dipeptidyl peptidase 8 = Dipeptidyl peptidase 8 (Homo sapiens, UniProt Q6V1X1); assay: Inhibition of human DPP8
Dipeptidyl peptidase 8, sequence (Q6V1X1 whole entry): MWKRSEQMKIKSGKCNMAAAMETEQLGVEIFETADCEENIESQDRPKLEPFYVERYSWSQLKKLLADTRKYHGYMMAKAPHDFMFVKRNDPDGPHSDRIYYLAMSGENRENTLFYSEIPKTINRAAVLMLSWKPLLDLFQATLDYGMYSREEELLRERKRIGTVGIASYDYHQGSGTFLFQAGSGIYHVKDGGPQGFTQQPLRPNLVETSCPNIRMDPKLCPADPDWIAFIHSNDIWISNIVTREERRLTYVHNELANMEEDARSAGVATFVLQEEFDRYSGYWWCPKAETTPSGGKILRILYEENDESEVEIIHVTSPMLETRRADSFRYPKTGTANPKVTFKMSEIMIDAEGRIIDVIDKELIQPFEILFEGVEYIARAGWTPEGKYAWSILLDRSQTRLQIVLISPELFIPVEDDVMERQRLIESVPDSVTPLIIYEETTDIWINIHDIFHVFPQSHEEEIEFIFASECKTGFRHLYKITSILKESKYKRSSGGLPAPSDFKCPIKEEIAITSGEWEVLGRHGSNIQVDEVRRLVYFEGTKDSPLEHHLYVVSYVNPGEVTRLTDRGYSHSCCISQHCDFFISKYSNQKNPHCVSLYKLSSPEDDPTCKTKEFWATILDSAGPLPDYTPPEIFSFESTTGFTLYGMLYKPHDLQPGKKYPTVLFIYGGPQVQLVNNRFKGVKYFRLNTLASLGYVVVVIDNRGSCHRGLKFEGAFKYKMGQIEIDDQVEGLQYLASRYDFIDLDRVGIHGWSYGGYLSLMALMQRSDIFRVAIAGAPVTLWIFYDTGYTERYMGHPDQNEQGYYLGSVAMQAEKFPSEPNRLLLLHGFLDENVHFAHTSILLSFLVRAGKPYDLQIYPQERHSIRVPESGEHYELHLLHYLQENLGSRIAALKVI

Mus musculus [16] = assay: Reduction in glucose excursion in mouse at 0.1 mg/kg, po administered 60 mins prior to dextrose challenge by oral glucose tolerance test; format: functional; set-up: scale not given: the % may be the effect or the level left; how it was run: as §1
Dipeptidyl peptidase 9 = Dipeptidyl peptidase 9 (Homo sapiens, UniProt Q86TI2); assay: Inhibition of human DPP9
Dipeptidyl peptidase 9, sequence (Q86TI2 whole entry): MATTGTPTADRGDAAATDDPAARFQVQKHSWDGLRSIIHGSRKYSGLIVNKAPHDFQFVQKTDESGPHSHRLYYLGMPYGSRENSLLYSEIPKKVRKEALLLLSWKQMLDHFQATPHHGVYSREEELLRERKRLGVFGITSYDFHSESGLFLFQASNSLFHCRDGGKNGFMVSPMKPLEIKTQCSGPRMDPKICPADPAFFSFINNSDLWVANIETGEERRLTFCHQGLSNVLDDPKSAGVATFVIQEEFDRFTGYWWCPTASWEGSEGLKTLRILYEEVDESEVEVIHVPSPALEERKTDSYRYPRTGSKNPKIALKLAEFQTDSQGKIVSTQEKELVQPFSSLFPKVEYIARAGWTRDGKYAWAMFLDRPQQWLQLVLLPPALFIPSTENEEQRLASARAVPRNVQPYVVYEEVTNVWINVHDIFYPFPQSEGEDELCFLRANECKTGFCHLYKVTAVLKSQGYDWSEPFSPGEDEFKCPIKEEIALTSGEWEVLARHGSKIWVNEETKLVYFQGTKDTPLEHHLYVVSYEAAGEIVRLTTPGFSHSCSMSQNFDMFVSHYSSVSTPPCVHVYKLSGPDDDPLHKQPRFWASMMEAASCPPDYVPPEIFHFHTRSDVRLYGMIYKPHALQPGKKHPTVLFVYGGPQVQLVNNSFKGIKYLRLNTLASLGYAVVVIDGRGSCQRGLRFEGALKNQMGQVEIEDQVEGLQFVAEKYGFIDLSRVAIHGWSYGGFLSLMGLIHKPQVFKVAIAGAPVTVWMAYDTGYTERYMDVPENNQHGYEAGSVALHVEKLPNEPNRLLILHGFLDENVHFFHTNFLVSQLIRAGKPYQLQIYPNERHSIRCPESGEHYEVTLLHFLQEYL

[17] = Oral bioavailability in rat; format: ADME, organism-based; conditions: in vivo
[18] = Half life in rat; format: ADME, organism-based; conditions: in vivo
[19] = Plasma clearance in rat; format: ADME, organism-based

CN(C)C(=O)[C@@H]([C@H]1CC[C@H](c2ccc3ncnn3c2)CC1)[C@H](N)C(=O)N1CCC(F)(F)C1
Activity (Mus musculus [1]): 23% | bioavailability [2]: 97% | Cmax [3]: 2.8 µM | AUC (Canis familiaris): 46 µM·h | half-life [4]: 4.1 h | bioavailability [5]: 63% | IC50 [6]: > 90 µM | AUC [7]: 4.4 µM·h | bioavailability [8]: 100% | clearance [9]: 5.6 mL/min/kg | clearance [10]: 5.3 mL/min/kg | Cmax [11]: 3.3 µM | Cmax [12]: 16 µM | half-life [13]: 4.1 h | half-life [14]: 3.9 h | AUC [15]: 6.5 µM·h

COc1cc([C@H]2CC[C@@H]([C@H](C(=O)N(C)C)[C@H](N)C(=O)N3CCC(F)(F)C3)CC2)nc(OC)n1
IC50 (Dipeptidyl peptidase 8): > 100 µM

CC(=O)N[C@H]1CC[C@H]([C@H](C)[C@H](N)C(=O)N2CC[C@H](F)C2)CC1
bioavailability [5]: 56% | Activity (Mus musculus [16]): 26% | IC50 (Dipeptidyl peptidase 9): > 100 µM | IC50 [6]: > 100 µM | clearance [10]: 42 mL/min/kg

COc1cc([C@H]2CC[C@H]([C@H](C(=O)N(C)C)[C@H](N)C(=O)N3CCC(F)(F)C3)CC2)nc(OC)n1
IC50 (Dipeptidyl peptidase 8): > 100 µM

CN(C)C(=O)[C@@H](c1ccc(-c2ccc(F)cc2)cc1)[C@H](N)C(=O)N1CC[C@H](F)C1
Activity (Mus musculus [16]): 21% | clearance [10]: 4.8 mL/min/kg

CN(C)C(=O)[C@@H](c1ccc(-c2ccc3ncnn3c2)cc1)[C@H](N)C(=O)N1CC[C@H](F)C1
clearance [10]: 7 mL/min/kg

C[C@@H](c1ccc(-c2ccc(F)cc2)cc1)[C@H](N)C(=O)N1CC[C@H](F)C1
bioavailability [5]: 85% | clearance [10]: 8.6 mL/min/kg

CN(C)C(=O)[C@@H]([C@H]1CC[C@H](c2cccc3ncnn32)CC1)[C@H](N)C(=O)N1CC[C@H](F)C1
bioavailability [17]: 31% | half-life [18]: 0.54 h

CN(C)C(=O)[C@@H]([C@H]1CC[C@H](c2cccc3ncnn32)CC1)[C@H](N)C(=O)N1CCC(F)(F)C1
bioavailability [17]: 98% | clearance [19]: 40 mL/min/kg | half-life [18]: 2.9 h
